Measured values reported in ChEMBL document CHEMBL1138187, “2-(2-Thienyl)-5,6-dihydroxy-4-carboxypyrimidines as inhibitors of the hepatitis C virus NS5B polymerase: discovery, SAR, modeling, and mutagenesis” (J Med Chem, 2006).
Active and inactive are the calls of the source. No cut-off for these calls is given here.

How the values were obtained:
[1] = molecular target: RNA-directed RNA polymerase (Hepacivirus hominis) (UniProt O39930); experiment: Inhibition of replication of HCV 1b BK RNA in Huh7 cells at 100 uM in presence of 10% fetal calf serum; assay type: functional, cell-based; conditions: Huh-7
How it was run: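 Subgenomic HCV RNA replicon in Huh-7 cells, modified Bartenschlager procedure with 10% fetal calf serum; compounds first tested at a fixed 100 µM, with EC50 determined only where inhibition exceeded 50%; values averaged over at least three independent determinations.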

[2] = molecular target: RNA-directed RNA polymerase (Hepacivirus hominis) (UniProt O39930); experiment: Inhibitory activity against HCV 1b BK NS5B deltaC55 RNA polymerase at 50 uM; conditions: Hepatitis C virus subtype 1b
[3] = molecular target: RNA-directed RNA polymerase (Hepacivirus hominis) (UniProt O39930); experiment: Inhibitory activity against HCV 1b BK NS5B deltaC55 RNA polymerase at 200 uM; conditions: Hepatitis C virus subtype 1b
Huh-7 = experiment: Cytotoxicity against Huh7 cells upto 100 uM; assay type: functional, cell-based; conditions: Homo sapiens
[4] = system: O=c1ccn([C@@H]2O[C@H](COP(=O)(O)OP(=O)(O)OP(=O)(O)O)[C@@H](O)[C@H]2O)c(=O)[nH]1; experiment: Activity against HCV 1b BK NS5B deltaC55 RNA polymerase; conditions: Hepatitis C virus subtype 1b
How it was run: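 HCV genotype 1b BK-strain NS5B ΔC55 (residues 1-536) expressed in E. coli BL21(DE3) and purified; activity measured with a homopolymeric RNA template, assay run at pH 7.4 with Mg; IC50 is the mean of at least three independent determinations.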

[5] = system: O=c1ccn([C@@H]2O[C@H](COP(=O)(O)OP(=O)(O)OP(=O)(O)O)[C@@H](O)[C@H]2O)c(=O)[nH]1; experiment: Activity against HCV 1b BK NS5B deltaC55-R158M mutant RNA polymerase; conditions: Hepatitis C virus subtype 1b
How it was run: (§1)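 HCV 1b-BK NS5B∆C55 (residues 1-536) carrying R158M or R158K, expressed in E. coli BL21(DE3) and purified. Polymerase run on a homopolymeric template RNA with UTP as substrate; IC50 and UTP Km measured in duplicate.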

[6] = system: O=c1ccn([C@@H]2O[C@H](COP(=O)(O)OP(=O)(O)OP(=O)(O)O)[C@@H](O)[C@H]2O)c(=O)[nH]1; experiment: Activity against HCV 1b BK NS5B deltaC55-R158K mutant RNA polymerase; conditions: Hepatitis C virus subtype 1b; how it was run: as §1

Molecule: CSc1nc(O)c(O)c(C(=O)O)n1
- inhibition [1]: inactive
- inhibition [2]: 55%

Molecule: O=C(Nc1ccsc1-c1nc(O)c(O)c(C(=O)O)n1)OCCc1ccccc1
- inhibition [1]: < 20%

Molecule: O=C(O)c1nc(C2CCCCC2)nc(O)c1O
- inhibition [1]: inactive
- inhibition [3]: 31%

Molecule: O=C(NCc1ccccc1Cl)Nc1ccsc1-c1nc(O)c(O)c(C(=O)O)n1
- Activity (Huh-7): inactive

Molecule: O=C(O)c1nc(Cc2ccccc2)nc(O)c1O
- inhibition [2]: 24%

Molecule: O=C(O)c1nc(-c2cccs2)nc(O)c1O
- inhibition [1]: inactive

Molecule: RNA-directed RNA polymerase (Hepacivirus hominis), O39930
- Km [4]: 6 µM

Molecule: CCCCc1nc(O)c(O)c(C(=O)O)n1
- inhibition [2]: 0%

Molecule: O=C(O)c1nc(-c2nccs2)nc(O)c1O
- inhibition [1]: < 20%

Molecule: RNA-directed RNA polymerase (Hepacivirus hominis) (from UniProt O39930) UNDEFINED MUTATION
- Km [5]: 15 µM
- Km [6]: 20 µM

Molecule: CS(=O)(=O)c1nc(O)c(O)c(C(=O)O)n1
- inhibition [1]: inactive

Molecule: O=C(O)c1nc(-c2ncc[nH]2)nc(O)c1O
- inhibition [2]: 50%

Molecule: O=C(O)c1nc(-c2nccn2Cc2ccccc2)nc(O)c1O
- inhibition [2]: 30%
